Sampled rows, rich in hits. Any-hit rate of the full collection: about 2.9%.
SENP1 inh = blocks the human SENP1 SUMO protease catalytic domain. Q9P0U3. recombinant SENP1 catalytic domain, CyPet-SUMO1-YPet FRET cleavage. inhibition, % at 10 µM. 360,000 compounds, 0.21% hits. AID 624204;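 active = inhibition at least 30% at 10 µM, raw YFP signal under a set limit, fluorescence ratio 0.5 to 1.5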;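 note: 0% = enzyme with DMSO and 100% = no enzyme wells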
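Material: hSENP1 catalytic domain, recombinant; medium: Tris pH 8 with BME, BSA, NP40 and catalase; compound: single concentration of 10 µM compound, 0.5% DMSO final; technique: FRET read of cyan and yellow fluorescence; timing: 50 min enzyme reaction, room temperature, light-protected; reagent: SFCypet-SUMO1-SFYpet substrate at 25 nM; control set: no-enzyme low, enzyme-DMSO high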
SENP6 block = blocks the human protease SENP6; AID 2599; Recombinant SENP6 catalytic domain, aminoluciferin luminescence; 330,000 compounds, 1.8% hits; inhibition, % at 10 µM; Q9GZR1;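 active = inhibition above about 50% at the single tested dose, limit read from the data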;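 note: plate controls were DMSO wells with enzyme for no effect and DMSO wells lacking enzyme for full effect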
SENP8 block-1 = inhibitors of human SENP8 protease; purified SENP8, Z-RLRGG-aminoluciferin cleavage, luminescence; inhibition, % at 10 µM; 330,000 compounds, 1.2% hits; AID 2540; in the data active = inhibition above about 50%
Target sequence (Q96LD8 whole entry, looked up): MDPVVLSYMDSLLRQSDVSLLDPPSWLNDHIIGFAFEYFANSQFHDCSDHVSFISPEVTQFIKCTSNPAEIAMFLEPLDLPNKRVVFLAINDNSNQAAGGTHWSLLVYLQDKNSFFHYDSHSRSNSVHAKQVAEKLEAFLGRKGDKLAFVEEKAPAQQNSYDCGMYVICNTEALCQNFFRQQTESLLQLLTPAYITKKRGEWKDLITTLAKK
SENP7 inh = blocks the human protease SENP7; recombinant SENP7, Z-RLRGG-aminoluciferin luminescence, 40 min; inhibition, % at 5 µM; 330,000 compounds, 1.5% hits; AID 434973;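 active = inhibition above about 50% at the single test dose, limit read from the data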;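 note: plate controls were DMSO with enzyme for no effect and no enzyme buffer wells for full effect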
HSP90 inh = HSP90 refolding inhibition in rabbit reticulocyte lysate | luciferase refolding luminescence, 3 h | inhibition, % at 5.6 µM | 290,000 compounds, 0.91% hits;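 active = inhibition above the screen-wide mean plus 3 SD, computed separately per campaign, cut at about 16% in these data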;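 note: 0% = DMSO wells and 100% = 60 µM geldanamycin wells; inhibitors lower the luminescence because luciferase stays unfolded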
SENP8 block-2 = inhibitors of human SENP8 protease; inhibition, % at 20 µM; 360,000 compounds, 0.64% hits; AID 602440; recombinant SENP8, Nedd8 substrate fluorescence; in the data active = inhibition mostly above about 40%, no sharp cut-off; inactive = mostly below about 27%
SENP8 confirm = confirmation of human SENP8 protease inhibitors | shares compounds with SENP7 inh | Recombinant SENP8, Z-RLRGG-aminoluciferin luminescence, 60 min | inhibition, % at 12.5 µM | 6,200 compounds, 40% hits | AID 488912;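 active = mean inhibition across replicates above about 50%, limit read from the data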
SENP6 confirm = confirmation of human SENP6 protease inhibitors. inhibition, % at 12.5 µM. shares compounds with SENP7 inh. 6,200 compounds, 58% hits. recombinant SENP6, Z-RLRGG-aminoluciferin luminescence
SENP7 confirm = human SENP7 inhibition, confirmed | shares compounds with SENP7 inh | inhibition, % at 12.5 µM | 6,200 compounds, 69% hits | AID 488917 | recombinant SENP7, Z-RLRGG-aminoluciferin luminescence, 40 min
Casp3 select = caspase-3 inhibition (SENP selectivity assay). shares compounds with SENP7 inh. purified caspase-3, Z-DEVD-aminoluciferin luminescence, 60 min. inhibition, % at 12.5 µM. 6,200 compounds, 60% hits. AID 488918;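 active = mean inhibition above about 50%, limit read from the data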;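 note: plate controls were enzyme with DMSO for no effect and wells without caspase-3 for full effect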
Target sequence (P42574 28-227 limits assumed): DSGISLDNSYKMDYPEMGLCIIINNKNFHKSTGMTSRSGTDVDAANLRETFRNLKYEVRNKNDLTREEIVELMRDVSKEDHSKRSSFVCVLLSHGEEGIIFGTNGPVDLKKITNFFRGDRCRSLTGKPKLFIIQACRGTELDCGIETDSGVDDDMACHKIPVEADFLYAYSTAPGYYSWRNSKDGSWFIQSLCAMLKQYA
SENP luc ctr = counter-screen for SENP inhibitors: luminescence interference; shares compounds with SENP7 inh; Pre-incubated SENP8/Z-RLRGG-aminoluciferin, luciferase luminescence interference; inhibition, % at 12.5 µM; 6,200 compounds, 39% hits; AID 488919;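 active = mean inhibition above about 50% when retested at one dose, limit read from the data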;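 note: plate controls were DMSO wells with completed reaction for no effect and substrate without enzyme for full effect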
* hit, by the source's call.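 Rule for the calls, unless noted: active = mean inhibition above about 50% in the one-dose retest (limit read from the data); inactive = the rest.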

For c1cncc(-c2nc3ccccc3[nH]2)c1 the results were SENP1 inh 3, SENP6 block -13, SENP8 block-1 -5, SENP7 inh -2, HSP90 inh 1 and SENP8 block-2 -33.
Screening CCOc1cc(/C=N/NC(N)=O)cc(Br)c1OCc1ccccc1F returned SENP1 inh 2, SENP6 block -7, SENP8 block-1 -8, SENP7 inh -2, HSP90 inh -1 and SENP8 block-2 7.
`COc1ccc(CNC(=O)CSc2nnc(C)s2)cc1` gave SENP1 inh 1, SENP6 block -4, SENP8 block-1 -6, SENP7 inh -1, HSP90 inh 1 and SENP8 block-2 17.
CC(=O)c1ccc(OCCCC(=O)NCCc2ccc(C(F)(F)F)cc2)cc1 was read as SENP1 inh 1, SENP6 block 21, SENP8 block-1 -1, SENP7 inh 7, HSP90 inh 0 and SENP8 block-2 6.
O=C(c1ccc([N+](=O)[O-])cc1)c1cc2ccc(O)cc2oc1=O was read as SENP1 inh -5, SENP6 block 83*, SENP8 block-1 78*, SENP7 inh 71*, HSP90 inh -1, SENP8 block-2 12, SENP8 confirm 23, SENP6 confirm 65*, SENP7 confirm 6, Casp3 select 71* and SENP luc ctr 7.
`COCCNCC(=O)N1CCCCCC1` gave SENP1 inh -1, SENP6 block 18, SENP8 block-1 -3, SENP7 inh 9, HSP90 inh -3 and SENP8 block-2 0.
`CC(C)(C)c1cc[n+](C2=C([O-])c3ccccc3C(=O)/C2=N\S(=O)(=O)c2ccccc2)cc1` gave SENP1 inh 3, SENP6 block 66*, SENP8 block-1 42, SENP7 inh 15, HSP90 inh 16*, SENP8 block-2 48*, SENP8 confirm 41, SENP6 confirm 72*, SENP7 confirm 43, Casp3 select 7 and SENP luc ctr 1.
Screening CC(C)(C)C(=O)Nc1ccc(-c2nc3ccccc3c(=O)o2)cc1 returned SENP1 inh 0, SENP6 block 62*, SENP8 block-1 -1, SENP7 inh 68*, HSP90 inh -2, SENP8 block-2 -15, SENP8 confirm 4, SENP6 confirm 6, SENP7 confirm 12, Casp3 select 13 and SENP luc ctr 6.
Cc1cccc(Nc2nc(-c3cccs3)cs2)n1 was read as SENP1 inh 0, SENP6 block 90*, SENP8 block-1 89*, SENP7 inh 81*, HSP90 inh -1, SENP8 block-2 -10, SENP8 confirm 8, SENP6 confirm 96*, SENP7 confirm 102*, Casp3 select 76* and SENP luc ctr 87*.
For Cc1ccc(N2C(=O)c3ccccc3C2=O)cc1 the results were SENP1 inh 1, SENP6 block 3, SENP8 block-1 -3, SENP7 inh -11, HSP90 inh -1 and SENP8 block-2 16.
CCC(C)NC(=O)c1cc2cc3ccc(OC)cc3nc2s1 (stereo not given) was read as SENP1 inh -1, SENP6 block -7, SENP8 block-1 36, SENP7 inh 60*, HSP90 inh 4, SENP8 block-2 -313, SENP8 confirm 37, SENP6 confirm 61*, SENP7 confirm 87*, Casp3 select 72* and SENP luc ctr 37.
Screening O=C1Nc2ccccc2/C1=N\c1sc2c(c1C(=O)Nc1ccccc1)CCCC2 returned SENP1 inh -10, SENP6 block -4, SENP8 block-1 -3, SENP7 inh 7, HSP90 inh -2 and SENP8 block-2 -15.
`Cc1ccc(-c2nnc3sc(-c4ccncc4)nn23)cc1` gave SENP1 inh 0, SENP6 block -16, SENP8 block-1 -8, SENP7 inh 57*, HSP90 inh -3, SENP8 block-2 2, SENP8 confirm 1, SENP6 confirm 5, SENP7 confirm 10, Casp3 select 6 and SENP luc ctr 3.
`O=C(N/N=C\c1ccc([N+](=O)[O-])s1)c1cncc(Br)c1` gave SENP1 inh -2, SENP6 block 70*, SENP8 block-1 9, SENP7 inh 15, HSP90 inh 5, SENP8 block-2 37, SENP8 confirm 0, SENP6 confirm 19, SENP7 confirm -7, Casp3 select 4 and SENP luc ctr 4.
Screening COc1ccc(NC(=O)c2cc3ccccn3n2)cc1 returned SENP1 inh 0, SENP6 block 71*, SENP8 block-1 58*, SENP7 inh 69*, HSP90 inh 11, SENP8 block-2 15, SENP8 confirm 77*, SENP6 confirm 75*, SENP7 confirm 94*, Casp3 select 88* and SENP luc ctr 79*.
Screening Cc1ccc(N2CCN(/N=C/C(Cl)=C/c3ccccc3)CC2)cc1 returned SENP1 inh 2, SENP6 block -21, SENP8 block-1 6, SENP7 inh 1, HSP90 inh 1 and SENP8 block-2 16.
Cc1noc(C)c1C(=O)OCC(=O)c1ccc[nH]1 was read as SENP1 inh -7, SENP6 block -2, SENP8 block-1 -2, SENP7 inh 5, HSP90 inh 1 and SENP8 block-2 11.
Screening CC(=O)NC1C(=O)N=C(SCC(=O)NC(C)c2ccccc2)NC1=O (stereo not given) returned SENP1 inh 1, SENP6 block -21, SENP8 block-1 6, SENP7 inh 8, HSP90 inh 1 and SENP8 block-2 2.
`N/C(=N\OC(=O)c1ccccc1Cl)c1ccc(Cl)cc1` gave SENP1 inh 2, SENP6 block 85*, SENP8 block-1 69*, SENP7 inh 84*, HSP90 inh -3, SENP8 block-2 20, SENP8 confirm 71*, SENP6 confirm 70*, SENP7 confirm 93*, Casp3 select 62* and SENP luc ctr 79*.
Screening CCCC(=O)Nc1cc(OC)c(OC)cc1C(=O)O returned SENP1 inh 0, SENP6 block -9, SENP8 block-1 -5, SENP7 inh -5, HSP90 inh 1 and SENP8 block-2 5.

High-throughput results from PubChem BioAssay.
